Hits are enriched below; roughly 5.1% of the tested compounds scored in any of these assays.
BAP1 block: blocks human BAP1 ubiquitin-AMC hydrolysis | calls only at 20 µM | AID 436 | recombinant BAP1, Ub-AMC hydrolysis fluorescence kinetic; stronger effect = lower value | 72,000 compounds, 0.48% hits;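 active means activity remaining at or below 50% of control, provided the compound also passes the data quality filters; inactive means the rest, including low values that fail the filters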;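 further: 100% = DMSO wells rate and 0% = substrate alone blank rate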
M1 antagonist: M1 muscarinic receptor (rat) antagonism; CHO-M1 cells, Fluo-4 calcium, ACh EC80 antagonist mode; stronger effect = lower value; B-score at 10 µM; 64,000 compounds, 3.4% hits; AID 628;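 active means calcium fluorescence response, raw or row-and-column corrected B-score, differing from the plate sample mean either way at a set confidence level, mostly lower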
Target sequence (P08482 whole entry, looked up): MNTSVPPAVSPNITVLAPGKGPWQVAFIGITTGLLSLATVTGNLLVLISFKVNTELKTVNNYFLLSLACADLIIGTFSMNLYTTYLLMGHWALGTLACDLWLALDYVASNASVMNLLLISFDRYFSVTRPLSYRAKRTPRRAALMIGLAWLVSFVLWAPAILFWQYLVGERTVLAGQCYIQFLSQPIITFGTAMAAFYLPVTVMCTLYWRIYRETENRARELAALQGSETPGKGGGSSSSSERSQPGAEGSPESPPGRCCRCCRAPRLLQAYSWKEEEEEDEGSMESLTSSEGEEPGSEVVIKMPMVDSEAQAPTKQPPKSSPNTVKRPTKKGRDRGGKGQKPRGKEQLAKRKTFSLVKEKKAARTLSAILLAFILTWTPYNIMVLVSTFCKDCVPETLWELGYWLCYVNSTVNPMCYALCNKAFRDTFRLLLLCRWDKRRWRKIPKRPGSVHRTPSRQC
Ecoli tolC: growth inhibitors of E. coli BW25113 tolC mutant; growth inhibition, % at 10 µM (by protocol); 65,000 compounds, 2.2% hits; OD615;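 active means growth inhibition at or above a cutoff equal to the mean over every tested compound plus 3 SD, cut at about 60% in these data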;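 further: growth measured after 20 h incubation at 37 °C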
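Doses: one dose of 10 µM final / Material: E. coli BW25113 ΔtolC::kan, tolC deletion mutant strain / Buffer or medium: LB with kanamycin 50 µg/mL / Evaluation: percent growth inhibition / Detection: optical density read at 615 nm / Incubation: 37 °C, 20 h exposure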
Ecoli WT expand: growth inhibitors of E. coli BW25113 wild type | OD600 absorbance | growth inhibition, % at 100 µM | 98,000 compounds, 0.15% hits | AID 710;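 active means growth inhibition above about 50% at one test dose, limit read from the data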;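 further: growth measured after 20 h incubation at 37 °C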
M1 ag: agonists of M1 muscarinic receptor | CHO-M1 cells, Fluo-4 calcium fluorescence, agonist mode; stronger effect = higher value | 64,000 compounds, 3% hits | B-score at 10 µM | AID 626;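 active means fluorescence rise, raw or as B-score row- and column-corrected plate score, outside the 99.7% band of its plate's samples, either direction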
Hsp90 block: displaces geldanamycin probe from tumor Hsp90 | P07900 | NCI-N417 lysate Hsp90, Cy3B-geldanamycin FP displacement | inhibition, % at 30 µM | 64,000 compounds, 0.35% hits | AID 429;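 active means inhibition above 50%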;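 further: 0% = tracer plus lysate wells and 100% = tracer alone without lysate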
BAP1 inh conf: BAP1 (human) enzyme inhibition, confirmed. shares compounds with BAP1 block. purified BAP1, Ub-ethyl ester hydrolysis, HPLC; stronger effect = lower value. % of control activity, % at 20 µM. 310 compounds, 8% hits. AID 753;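 active means percent of control activity at or below 60%; inconclusive means HPLC trace unusable from injection failure or solvent front hiding peaks; inactive means the rest, plus ubiquitin peak ratio over a set limit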
Active calls of the source: *; i = inactive; ? = inconclusive; . = not tested or not shown; + = active, no number.

SMILES	BAP1 block	M1 antagonist	Ecoli tolC	Ecoli WT expand	M1 ag	Hsp90 block	BAP1 inh conf
O=C(CCC(=O)N1CCc2ccccc21)N1CCc2ccccc21	.	-0.52	-6	.	-0.19	-23	.
O=C(c1ccco1)[C@@H]1[C@@H]2C(=O)N(c3ccccc3)C(=O)[C@@H]2C2c3ccccc3C=CN21 (stereo not given in full)	+	-0.12	18	.	3.9	-7	?
COc1cccc(C(=O)Oc2cccc(N3C(=O)C4C5CCC(C5)C4C3=O)c2)c1 (stereo not given)	i	.	.	.	.	.	.
Cc1cc(NC(=O)c2ccc(COc3ccc(Cl)c(C)c3)o2)no1	+	0.001	-7	-1	-0.044	-6	163
Cc1cc(C)c2[nH]c(=O)c(CN(Cc3ccc4c(c3)OCO4)Cc3nnnn3C3CCCC3)cc2c1	+	-0.25	34	-13	-0.76	2	112
CC1=CC(C)(C)Nc2cc(C)c(C)cc21	+	-0.066	-6	0	2.3	7	49*
Cc1csc(NC(=O)c2cc3c(s2)-c2ccccc2OC3)n1	+	0.56	16	-1	-0.95	-3	91
COc1ccc(-n2nc3cc(C)c(NC(=O)c4cc5ccccc5cc4OC)cc3n2)cc1	i	.	.	.	.	.	.
Cc1cc(S(=O)(=O)N2CCN(c3ccccc3C)CC2)ccc1F	+	0.41	64*	-14	-0.65	-2	126
Cc1oc(-c2cccc(Cl)c2)nc1CN1CCCC(C(=O)NCc2ccco2)C1 (stereo not given)	i	-0.0098	9	10	-0.85	-3	.
CC(=O)N(CCC1(c2ccccc2)CCOC(C)(C)C1)Cc1ccc(N(C)C)cc1 (stereo not given)	i	.	.	.	.	.	.
CC(=O)C1=C(C)NC(SCC(=O)c2ccc(Cl)c(Cl)c2)=C(C#N)C1c1ccco1 (stereo not given)	+	-0.58	59	.	0.64	-12	42*
O=C1CN(C(=O)c2ccc(Br)o2)C(c2ccccc2)c2cc(Br)ccc2N1 (stereo not given)	i	0.13	20	-7	2.4	-2	.
Cc1ccc(N2C(=O)[C@@H]3[C@H](C2=O)C2c4ccccc4C=CN2[C@@H]3C(=O)c2ccco2)c(C)c1 (stereo not given in full)	+	-0.063	12	.	3	-17	118
CCCCCOC(=O)CSc1nc2c(c(=O)[nH]c(=O)n2C)n1CCc1ccccc1	+	-0.028	4	-5	0.66	0	96
CCOC(=O)c1c(NC(=O)CCc2ccc(CC)o2)sc(C)c1C	.	.	.	2	.	.	.
CCCn1c2c(c(O)c(C(=O)Nc3ccccc3)c1=O)CCCC2	+	-0.15	14	-21	0.27	1	81
COc1ccc(-c2nnc(SCC(=O)Nc3cccc(Cl)c3)o2)cc1	+	0.86	0	-5	1.3	-2	109
CCOc1cccc2sc(NC(=O)c3ccc(Br)s3)nc12	+	-0.56	6	-4	-0.29	2	81
CC(NC(=O)c1ccccc1NC(=O)c1ccccc1F)c1ccccc1 (stereo not given)	i	.	.	.	.	.	.
COc1ccc(C2C(CC(=O)O)=C(O)C(=O)N2c2ccccc2)cc1 (stereo not given)	i	0.32	-6	4	-0.63	-9	.
COc1ccc2nc(N3CCCCC3)c(C#N)cc2c1	i	-0.015	4	-1	-0.75	-9	.
CCCCOC(=O)C1=C(C)NC2=C(C(=O)CCC2)C1c1cc(Br)c(O)c(OCC)c1 (stereo not given)	i	.	.	.	.	.	.
O=C1C2C3C=CC(CC3)C2C(=O)N1c1cccc(Cl)c1 (stereo not given)	i	.	.	.	.	.	.
COc1ccc(NC(=O)c2nc[nH]c2C(=O)Nc2ccccc2C)cc1	+	0.4	2	-3	0.38	2	156
SMILES	BAP1 block	M1 antagonist	Ecoli tolC	Ecoli WT expand	M1 ag	Hsp90 block	BAP1 inh conf
CC1CCc2sc3nc(NCc4ccco4)n4ncnc4c3c2C1 (stereo not given)	i	-0.3	36	-4	-0.88	-18	.
CCCCN(CCCC)Cc1nc2c(c(=O)[nH]1)C1(CCCC1)Cc1ccccc1-2	i	.	.	.	.	.	.
CCCOC(=O)c1c(NC(=O)Cn2nc([N+](=O)[O-])cc2C)sc2c1CCCC2	i	.	.	.	.	.	.
CCOC(=O)c1nnn(-c2nonc2N)c1COc1cc(C)c(Cl)c(C)c1	+	-0.51	11	.	0.49	2	106
Nc1c(C(=O)NCc2ccco2)sc2nc3c(cc12)C(=O)CCC3	+	-0.087	4	-3	-0.07	4	151
COc1ccc(-c2nc3cc(NC(=O)c4cccnc4)ccc3o2)cc1	i	.	.	.	.	.	.
COc1ccccc1CN(Cc1cc2c(C)ccc(C)c2[nH]c1=O)Cc1nnnn1Cc1ccco1	+	.	18	-8	.	-6	94
COc1ccc(-n2nc(C(=O)Nc3ccc4c(c3)OCO4)c3c4ccccc4n(C)c3c2=O)cc1	+	0.26	-11	.	-0.56	1	81
Cc1cc(C)c2ccc(C)[n+]([O-])c2c1O	i	0.91	4	11	-0.3	0	.
O=C(CSc1nnc(COc2ccc3c(c2)CCCC3)o1)Nc1ccc(F)cc1	+	-0.8	-1	-7	-0.089	0	93
Cc1ccc(-c2cc(C(=O)OCC(=O)Nc3cc(C)on3)c3ccccc3n2)c(C)c1	+	0.79	-21	-2	0.55	0	90
Cc1cccc2cc(CN(Cc3cccs3)C3(c4nnnn4C4CCCC4)CCCC3)c(=O)[nH]c12	+	0.17	17	-11	1.4	3	74
O=C(c1ccc(Cl)c(S(=O)(=O)N2CCCC2)c1)N1CCN(c2ccccn2)CC1	.	.	.	5	.	.	.
O=C(Cn1cnc2sc(-c3ccccc3)cc2c1=O)NCc1ccco1	+	0.11	-15	0	0.69	-8	126
COc1ccc(C2(O)CCN(C(=O)Cc3cccnc3)CC2)cc1	.	0.16	-4	-9	0.13	.	.
CCN(CC)S(=O)(=O)c1ccc(C(=O)Nc2nc3c(s2)CC(C)CC3)cc1 (stereo not given)	i	.	.	.	.	.	.
CCOC(=O)c1sc2nc(NC(=O)COc3ccccc3)sc2c1C	+	0.27	15	-12	1.7	-3	78
O=C(NCc1ccco1)c1cc2n(n1)C(C(F)(F)F)CC(c1ccc(Br)cc1)N2 (stereo not given)	+	-0.23	13	-4	-0.94	-1	?
CCOC(=O)CNc1c(-c2ccccc2)nc2ccc(Cl)cn12	.	.	.	-2	.	.	.
